From ChEMBL document CHEMBL5724801, “EUbOPEN Chemogenomics Library - Multiplex” (2024)
Values joined by “and” are separate entries in the source; they are usually repeats but may differ in a detail not shown here. Equal values may be shown once.

Tested on: U2OS
Assay: Multiplex assay against U2OS
Assay type: toxicity, cell-based
Settings: human
Outline: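 Tubulin, mitochondrial-mass and membrane-permeability phenotypes are per cents of healthy-nucleus cells. Cells were gated by CellPathfinder machine learning into Hoechst high-intensity objects or normal cells, normal cells into healthy, pyknosed or fragmented nuclei, and pyknosed cells into mitotic or apoptotic. Before that, live cells stained at seeding with Hoechst33342, BioTracker Green Microtubule Cytoskeleton Dye, MitoTracker Red and Annexin V Alexa Fluor 680 were imaged on a CQ1 microscope at 37°C and 5% CO2 after compound addition.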

[1] = 12 h, 1 µM, compound concentration 1 uM
[2] = 12 h, 10 µM, compound concentration 10 uM
[3] = 24 h, 1 µM, compound concentration 1 uM
[4] = 24 h, 10 µM, compound concentration 10 uM
[5] = 48 h, 1 µM, compound concentration 1 uM
[6] = 48 h, 10 µM, compound concentration 10 uM

SMILES: CC(C)CNc1nc(N2CCN(CC3CCCOC3)CC2)ncc1C(=O)NCc1ccccc1 (stereo unspecified)
- Population Apoptotic (%) [1]: 35.29% and 54.55%
- Population Fragmented Nuclei (%) [1]: 1.32% and 3.94%
- Population Healthy Nuclei (%) [1]: 85.22% and 78.74%
- Population Hoechst High Intensity Objects (%) [1]: 0%
- Population Membrane Permeable-Phenotype (%) [1]: 0.93% and 5%
- Population Mitotic Cells (%) [1]: 64.71% and 45.45%
- Population Normal (%) [1]: 100%
- Population Pyknosed Nuclei (%) [1]: 13.46% and 17.32%
- Population Tubulin-Different-Phenotype (%) [1]: 3.1% and 1%
- Total Cell Count [1]: 379 and 127
- Population Apoptotic (%) [2]: 51.14% and 36.59%
- Population Fragmented Nuclei (%) [2]: 1.76% and 7.28%
- Population Healthy Nuclei (%) [2]: 72.35% and 65.56%
- Population Hoechst High Intensity Objects (%) [2]: 0%
- Population Membrane Permeable-Phenotype (%) [2]: 22.36% and 30.3%
- Population Mitochondria Different-Phenotype (%) [2]: 72.36% and 89.9%
- Population Mitotic Cells (%) [2]: 48.86% and 63.41%
- Population Normal (%) [2]: 100%
- Population Pyknosed Nuclei (%) [2]: 25.88% and 27.15%
- Population Tubulin-Different-Phenotype (%) [2]: 97.15% and 94.95%
- Total Cell Count [2]: 340 and 151
- Population Apoptotic (%) [3]: 43.1% and 31.82%
- Population Fragmented Nuclei (%) [3]: 1.29% and 7.91%
- Population Healthy Nuclei (%) [3]: 86.27% and 76.26%
- Population Hoechst High Intensity Objects (%) [3]: 0.21% and 0%
- Population Membrane Permeable-Phenotype (%) [3]: 2.49% and 9.43%
- Population Mitotic Cells (%) [3]: 56.9% and 68.18%
- Population Normal (%) [3]: 99.79% and 100%
- Population Pyknosed Nuclei (%) [3]: 12.45% and 15.83%
- Population Tubulin-Different-Phenotype (%) [3]: 3.98% and 4.72%
- Population Apoptotic (%) [4]: 71.3% and 64%
- Population Fragmented Nuclei (%) [4]: 3.28% and 4.55%
- Population Healthy Nuclei (%) [4]: 67.21% and 62.99%
- Population Hoechst High Intensity Objects (%) [4]: 0%
- Population Membrane Permeable-Phenotype (%) [4]: 17.07% and 18.56%
- Population Mitochondria Different-Phenotype (%) [4]: 81.3% and 91.75%
- Population Mitotic Cells (%) [4]: 28.7% and 36%
- Population Normal (%) [4]: 100%
- Population Pyknosed Nuclei (%) [4]: 29.51% and 32.47%
- Population Tubulin-Different-Phenotype (%) [4]: 97.15% and 93.81%
- Total Cell Count [4]: 366 and 154
- Population Apoptotic (%) [5]: 58.06% and 46.43%
- Population Fragmented Nuclei (%) [5]: 2.14% and 3.47%
- Population Healthy Nuclei (%) [5]: 86.13% and 80.35%
- Population Hoechst High Intensity Objects (%) [5]: 0%
- Population Membrane Permeable-Phenotype (%) [5]: 1.02% and 4.32%
- Population Mitotic Cells (%) [5]: 41.94% and 53.57%
- Population Normal (%) [5]: 100%
- Population Pyknosed Nuclei (%) [5]: 11.73% and 16.18%
- Population Tubulin-Different-Phenotype (%) [5]: 2.64% and 6.47%
- Population Apoptotic (%) [6]: 80.41% and 90%
- Population Fragmented Nuclei (%) [6]: 7.04% and 6.08%
- Population Healthy Nuclei (%) [6]: 55.78% and 60.14%
- Population Hoechst High Intensity Objects (%) [6]: 0%
- Population Membrane Permeable-Phenotype (%) [6]: 13.06% and 17.98%
- Population Mitochondria Different-Phenotype (%) [6]: 79.28% and 93.26%
- Population Mitotic Cells (%) [6]: 19.59% and 10%
- Population Normal (%) [6]: 100%
- Population Pyknosed Nuclei (%) [6]: 37.19% and 33.78%
- Population Tubulin-Different-Phenotype (%) [6]: 96.4% and 88.76%
- Total Cell Count [6]: 398 and 148

SMILES: N#Cc1ccnc(Nc2cc(C3CCN(C4COC4)CC3)cc(N3CCC(F)(F)C3)n2)c1
- Population Apoptotic (%) [1]: 40.82% and 36.11%
- Population Fragmented Nuclei (%) [1]: 3.13% and 0.79%
- Population Healthy Nuclei (%) [1]: 84.07% and 70.87%
- Population Hoechst High Intensity Objects (%) [1]: 0%
- Population Membrane Permeable-Phenotype (%) [1]: 3.11% and 2.22%
- Population Mitochondria Different-Phenotype (%) [1]: 0.62% and 8.89%
- Population Mitotic Cells (%) [1]: 59.18% and 63.89%
- Population Normal (%) [1]: 100%
- Population Pyknosed Nuclei (%) [1]: 12.79% and 28.35%
- Population Tubulin-Different-Phenotype (%) [1]: 4.35% and 2.22%
- Population Apoptotic (%) [2]: 46.67% and 38.95%
- Population Fragmented Nuclei (%) [2]: 9.07% and 13.15%
- Population Healthy Nuclei (%) [2]: 64.38% and 42.25%
- Population Hoechst High Intensity Objects (%) [2]: 0%
- Population Membrane Permeable-Phenotype (%) [2]: 7.56% and 17.78%
- Population Mitotic Cells (%) [2]: 53.33% and 61.05%
- Population Normal (%) [2]: 100%
- Population Pyknosed Nuclei (%) [2]: 26.55% and 44.6%
- Population Tubulin-Different-Phenotype (%) [2]: 73.88% and 62.22%
- Total Cell Count [2]: 452 and 213
- Population Apoptotic (%) [3]: 47.06% and 53.12%
- Population Fragmented Nuclei (%) [3]: 3.81% and 2.05%
- Population Healthy Nuclei (%) [3]: 82.57% and 76.03%
- Population Hoechst High Intensity Objects (%) [3]: 0%
- Population Membrane Permeable-Phenotype (%) [3]: 2.18% and 6.31%
- Population Mitochondria Different-Phenotype (%) [3]: 0.49% and 8.11%
- Population Mitotic Cells (%) [3]: 52.94% and 46.88%
- Population Normal (%) [3]: 100%
- Population Pyknosed Nuclei (%) [3]: 13.63% and 21.92%
- Population Tubulin-Different-Phenotype (%) [3]: 2.67% and 3.6%
- Population Apoptotic (%) [4]: 51.37% and 67.97%
- Population Fragmented Nuclei (%) [4]: 11.21% and 9%
- Population Healthy Nuclei (%) [4]: 50.11% and 30.33%
- Population Hoechst High Intensity Objects (%) [4]: 0% and 0.47%
- Population Membrane Permeable-Phenotype (%) [4]: 6.75% and 10.94%
- Population Mitochondria Different-Phenotype (%) [4]: 21.94% and 51.56%
- Population Mitotic Cells (%) [4]: 48.63% and 32.03%
- Population Normal (%) [4]: 100% and 99.53%
- Population Pyknosed Nuclei (%) [4]: 38.69% and 60.66%
- Population Tubulin-Different-Phenotype (%) [4]: 58.65% and 40.62%
- Total Cell Count [4]: 473 and 212
- Population Apoptotic (%) [5]: 55.7% and 66.67%
- Population Fragmented Nuclei (%) [5]: 3.56% and 4.98%
- Population Healthy Nuclei (%) [5]: 85.19% and 78.61%
- Population Hoechst High Intensity Objects (%) [5]: 0.14% and 0%
- Population Membrane Permeable-Phenotype (%) [5]: 1.84% and 5.06%
- Population Mitochondria Different-Phenotype (%) [5]: 0.67% and 6.33%
- Population Mitotic Cells (%) [5]: 44.3% and 33.33%
- Population Normal (%) [5]: 99.86% and 100%
- Population Pyknosed Nuclei (%) [5]: 11.25% and 16.42%
- Population Tubulin-Different-Phenotype (%) [5]: 3.01% and 2.53%
- Population Apoptotic (%) [6]: 68.72% and 75.36%
- Population Fragmented Nuclei (%) [6]: 9.35% and 11.35%
- Population Healthy Nuclei (%) [6]: 37.83% and 28.38%
- Population Hoechst High Intensity Objects (%) [6]: 0.22% and 0%
- Population Mitochondria Different-Phenotype (%) [6]: 37.93% and 24.62%
- Population Mitotic Cells (%) [6]: 31.28% and 24.64%
- Population Normal (%) [6]: 99.78% and 100%
- Population Pyknosed Nuclei (%) [6]: 52.83% and 60.26%
- Population Tubulin-Different-Phenotype (%) [6]: 56.9% and 30.77%
- Total Cell Count [6]: 461 and 229

SMILES: CCOC(=O)c1cnn(-c2ccc(NC(=O)C(Cl)=C(Cl)Cl)cc2)c1C(F)(F)F
- Population Apoptotic (%) [1]: 35.29% and 57.89%
- Population Fragmented Nuclei (%) [1]: 2.52% and 2.35%
- Population Healthy Nuclei (%) [1]: 88.92% and 86.47%
- Population Hoechst High Intensity Objects (%) [1]: 0%
- Population Membrane Permeable-Phenotype (%) [1]: 0.57% and 2.72%
- Population Mitochondria Different-Phenotype (%) [1]: 0.85% and 4.76%
- Population Mitotic Cells (%) [1]: 64.71% and 42.11%
- Population Normal (%) [1]: 100%
- Population Pyknosed Nuclei (%) [1]: 8.56% and 11.18%
- Population Tubulin-Different-Phenotype (%) [1]: 0.57% and 0%
- Total Cell Count [1]: 397 and 170
- Population Apoptotic (%) [2]: 21.96% and 33.6%
- Population Fragmented Nuclei (%) [2]: 2.71% and 4.35%
- Population Healthy Nuclei (%) [2]: 8.13% and 5.07%
- Population Hoechst High Intensity Objects (%) [2]: 0%
- Population Membrane Permeable-Phenotype (%) [2]: 11.11% and 28.57%
- Population Mitotic Cells (%) [2]: 78.04% and 66.4%
- Population Normal (%) [2]: 100%
- Population Pyknosed Nuclei (%) [2]: 89.16% and 90.58%
- Population Tubulin-Different-Phenotype (%) [2]: 25.93% and 14.29%
- Total Cell Count [2]: 332 and 138
- Population Apoptotic (%) [3]: 36.07% and 39.02%
- Population Fragmented Nuclei (%) [3]: 1.33% and 1.84%
- Population Healthy Nuclei (%) [3]: 87.12% and 79.26%
- Population Hoechst High Intensity Objects (%) [3]: 0%
- Population Membrane Permeable-Phenotype (%) [3]: 0.43% and 0.58%
- Population Mitochondria Different-Phenotype (%) [3]: 0.43% and 4.07%
- Population Mitotic Cells (%) [3]: 63.93% and 60.98%
- Population Normal (%) [3]: 100%
- Population Pyknosed Nuclei (%) [3]: 11.55% and 18.89%
- Population Tubulin-Different-Phenotype (%) [3]: 0.22% and 0%
- Total Cell Count [3]: 528 and 217
- Population Apoptotic (%) [4]: 65.22% and 84.92%
- Population Fragmented Nuclei (%) [4]: 3.27% and 2.76%
- Population Healthy Nuclei (%) [4]: 7.74% and 10.34%
- Population Hoechst High Intensity Objects (%) [4]: 0%
- Population Membrane Permeable-Phenotype (%) [4]: 30.77% and 46.67%
- Population Mitochondria Different-Phenotype (%) [4]: 0% and 13.33%
- Population Mitotic Cells (%) [4]: 34.78% and 15.08%
- Population Normal (%) [4]: 100%
- Population Pyknosed Nuclei (%) [4]: 88.99% and 86.9%
- Population Tubulin-Different-Phenotype (%) [4]: 57.69% and 60%
- Total Cell Count [4]: 336 and 145
- Population Apoptotic (%) [5]: 48.86% and 64.44%
- Population Fragmented Nuclei (%) [5]: 5.03% and 2.12%
- Population Healthy Nuclei (%) [5]: 85.95% and 84.24%
- Population Hoechst High Intensity Objects (%) [5]: 0%
- Population Membrane Permeable-Phenotype (%) [5]: 1.31% and 2.52%
- Population Mitochondria Different-Phenotype (%) [5]: 0.12% and 2.16%
- Population Mitotic Cells (%) [5]: 51.14% and 35.56%
- Population Normal (%) [5]: 100%
- Population Pyknosed Nuclei (%) [5]: 9.03% and 13.64%
- Population Tubulin-Different-Phenotype (%) [5]: 1.07% and 1.44%
- Total Cell Count [5]: 975 and 330
- Population Apoptotic (%) [6]: 86.63% and 98.18%
- Population Fragmented Nuclei (%) [6]: 2.51% and 10.64%
- Population Healthy Nuclei (%) [6]: 38.87% and 50.35%
- Population Hoechst High Intensity Objects (%) [6]: 0%
- Population Membrane Permeable-Phenotype (%) [6]: 8.06% and 23.94%
- Population Mitochondria Different-Phenotype (%) [6]: 11.29% and 15.49%
- Population Normal (%) [6]: 100%
- Population Pyknosed Nuclei (%) [6]: 58.62% and 39.01%
- Population Tubulin-Different-Phenotype (%) [6]: 66.94% and 47.89%
- Total Cell Count [6]: 319 and 141
